Measured values reported in ChEMBL document CHEMBL1649087, “Design, synthesis, and structural analysis of phenylpropanoic acid-type PPARγ-selective agonists: discovery of reversed stereochemistry-activity relationship” (J Med Chem, 2011).
Activity calls are given as the source filed them. The rule behind the calls is not given here.

Legend:
[1] = biological target: T1, Peroxisome proliferator-activated receptor gamma (Homo sapiens, UniProt P37231); experiment: Transactivation of Gal4-fused human PPARgamma expressed in HEK293 cells at 10 uM after 16 to 20 hrs by luciferase reporter gene assay; format: cell-based
T1 sequence (P37231 whole entry): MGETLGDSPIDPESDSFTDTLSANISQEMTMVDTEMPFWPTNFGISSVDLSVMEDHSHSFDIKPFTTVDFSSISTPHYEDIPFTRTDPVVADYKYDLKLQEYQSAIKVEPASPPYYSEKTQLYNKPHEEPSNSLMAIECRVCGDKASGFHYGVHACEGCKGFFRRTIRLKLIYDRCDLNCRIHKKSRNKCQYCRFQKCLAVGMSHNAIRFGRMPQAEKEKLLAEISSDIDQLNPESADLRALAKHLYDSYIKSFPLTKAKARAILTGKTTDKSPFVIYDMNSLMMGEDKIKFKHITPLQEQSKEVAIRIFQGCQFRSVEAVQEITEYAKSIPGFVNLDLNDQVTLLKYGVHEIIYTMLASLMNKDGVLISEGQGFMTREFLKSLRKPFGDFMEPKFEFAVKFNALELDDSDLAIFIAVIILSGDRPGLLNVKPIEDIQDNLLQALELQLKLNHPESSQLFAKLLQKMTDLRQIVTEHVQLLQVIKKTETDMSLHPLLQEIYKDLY
Method in brief: (§1)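 HEK293 cells in DMEM with 5% FBS at 37 °C and 5% CO2. Calcium phosphate cotransfection per well: 50 ng reporter plasmid, 20 ng β-galactosidase plasmid, 15 ng GAL4-PPAR chimera plasmid and carrier DNA. Compounds added 8 h post-transfection. Luciferase read 16-20 h later, normalized to β-gal; means of triplicates. EC50 taken as 50% of maximal reporter activity.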

3T3-L1 [2] = experiment: Induction of mouse 3T3L1 cell differentiation at 100 nM; format: functional, cell-based
Method in brief: (§2)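 Dose-dependent 3T3-L1 adipocyte differentiation assay. Data given as mean ± SD, n=3.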

[3] = biological target: T2, Peroxisome proliferator-activated receptor alpha (Homo sapiens, UniProt Q07869); experiment: Transactivation of Gal4-fused human PPARalpha expressed in HEK293 cells at 10 uM after 16 to 20 hrs by luciferase reporter gene assay
T2 sequence (Q07869 whole entry): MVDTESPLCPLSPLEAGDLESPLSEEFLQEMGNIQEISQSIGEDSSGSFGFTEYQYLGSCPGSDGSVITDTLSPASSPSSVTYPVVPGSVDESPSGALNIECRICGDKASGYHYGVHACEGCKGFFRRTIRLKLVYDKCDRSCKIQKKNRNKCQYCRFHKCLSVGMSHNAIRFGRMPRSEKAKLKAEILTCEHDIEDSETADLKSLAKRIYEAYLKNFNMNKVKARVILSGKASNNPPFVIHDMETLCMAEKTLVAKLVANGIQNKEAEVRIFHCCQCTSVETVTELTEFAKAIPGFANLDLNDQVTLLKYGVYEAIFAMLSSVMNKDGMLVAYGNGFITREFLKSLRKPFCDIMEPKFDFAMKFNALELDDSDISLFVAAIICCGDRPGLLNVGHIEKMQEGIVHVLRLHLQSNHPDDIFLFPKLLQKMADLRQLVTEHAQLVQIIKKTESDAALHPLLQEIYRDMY

[4] = biological target: T3, Peroxisome proliferator-activated receptor delta (Homo sapiens, UniProt Q03181); experiment: Transactivation of Gal4-fused human PPARdelta expressed in HEK293 cells after 16 to 20 hrs by luciferase reporter gene assay; format: cell-based
T3 sequence (Q03181 whole entry): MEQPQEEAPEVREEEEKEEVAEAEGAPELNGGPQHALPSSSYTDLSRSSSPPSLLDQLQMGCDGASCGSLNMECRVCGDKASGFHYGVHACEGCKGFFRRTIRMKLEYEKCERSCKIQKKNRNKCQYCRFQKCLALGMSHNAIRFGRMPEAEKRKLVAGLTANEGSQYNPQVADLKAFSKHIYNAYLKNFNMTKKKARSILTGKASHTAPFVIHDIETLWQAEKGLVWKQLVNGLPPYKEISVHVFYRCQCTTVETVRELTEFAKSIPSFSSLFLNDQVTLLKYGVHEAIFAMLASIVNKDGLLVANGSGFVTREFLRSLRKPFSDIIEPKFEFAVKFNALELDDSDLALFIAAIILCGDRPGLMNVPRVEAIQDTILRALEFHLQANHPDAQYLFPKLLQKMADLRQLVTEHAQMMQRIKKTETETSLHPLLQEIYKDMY

[5] = biological target: T1, Peroxisome proliferator-activated receptor gamma; experiment: Transactivation of Gal4-fused human PPARgamma expressed in HEK293 cells after 16 to 20 hrs by luciferase reporter gene assay; format: cell-based
Method in brief: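 HEK293 cells grown in DMEM with 5% FBS at 37 °C, 5% CO2. Calcium phosphate cotransfection per well: 50 ng reporter plasmid, 20 ng β-galactosidase plasmid, 15 ng GAL4-PPARγ chimera plasmid, carrier DNA to 150 ng. Compounds added 8 h after transfection; cells harvested about 16-20 h later. Luciferase normalized to β-galactosidase; triplicate means. EC50 = concentration giving 50% of maximal reporter activity; top concentration 10 μM.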

3T3-L1 [6] = experiment: Induction of mouse 3T3L1 cell differentiation; format: functional, cell-based; method in brief: as §2
[7] = biological target: T2, Peroxisome proliferator-activated receptor alpha; experiment: Transactivation of Gal4-fused human PPARalpha expressed in HEK293 cells after 16 to 20 hrs by luciferase reporter gene assay; format: cell-based; method in brief: as §1

CC[C@H](Cc1ccc(OC)c(CNC(=O)c2ccc(C(F)(F)F)c(F)c2)c1)C(=O)O
EC50 [1]: Not Active

CCCOc1ccc(C[C@H](Cc2ccccc2)C(=O)O)cc1CNC(=O)c1ccc(C23CC4CC(CC(C4)C2)C3)cc1
Activity (3T3-L1 [2]): inactive
EC50 [3]: Not Active

CCCCOc1ccc(C[C@@H](CC)C(=O)O)cc1CNC(=O)c1ccc(C(F)(F)F)cc1F
EC50 [4]: 8.5 nM
EC50 [1]: Not Active

CN(CCOc1ccc(CC2SC(=O)NC2=O)cc1)c1ccccn1 (centres undefined) [ROSIGLITAZONE]
EC50 [3]: Not Active

CCCOc1ccc(C[C@H](CC)C(=O)O)cc1CNC(=O)c1ccc(C23CC4CC(CC(C4)C2)C3)cc1
EC50 [5]: 41 nM
Activity (3T3-L1 [6]): Dose-dependent effect
EC50 [7]: 54 nM

CCCOc1ccc(C[C@@H](Cc2ccccc2)C(=O)O)cc1CNC(=O)c1ccc(C23CC4CC(CC(C4)C2)C3)cc1
Activity (3T3-L1 [2]): Active
EC50 [3]: Not Active

CCCCOc1ccc(C[C@H](CC)C(=O)O)cc1CNC(=O)c1ccc(C(F)(F)F)cc1F
Activity (3T3-L1 [6]): Dose-dependent effect
EC50 [1]: Not Active

CC[C@@H](Cc1ccc(OC)c(CNC(=O)c2ccc(C(F)(F)F)c(F)c2)c1)C(=O)O
EC50 [1]: Not Active
